Test [1] has as its target T1, Bla g 4 (Blattella germanica, UniProt P54962). The test is described as follows: isothermal titration calorimetry. In kind it is binding. In short, it runs like this:
(§1)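 Bla g 4 binding enthalpy was recorded by ITC at 25°C in 20 mM phosphate buffer, pH 8.0, with 100 μM protein and test amine titrant at 1 mM initial concentration. Supporting 1H-15N HSQC titrations used 0.2 mM 15N-labelled Bla g 4 (M9, 15N ammonium chloride) in 20 mM acetate, pH 4.5, 10% D2O, at 308 K and 800 MHz. Protein:ligand molar ratios were 1:0, 1:0.5, 1:1 and 1:2.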
For orientation: Isothermal titration calorimetry measures the heat released or taken up as one component is titrated into another.

Test [2] concerns the target T1, Bla g 4. The test is described as follows: isothermal titration calorimetry. Type of test: binding. In a few lines: as §1
This is another data set of the same source.

Like-named read-outs stand apart in the source and are kept apart here.

T1 sequence (P54962 7-182): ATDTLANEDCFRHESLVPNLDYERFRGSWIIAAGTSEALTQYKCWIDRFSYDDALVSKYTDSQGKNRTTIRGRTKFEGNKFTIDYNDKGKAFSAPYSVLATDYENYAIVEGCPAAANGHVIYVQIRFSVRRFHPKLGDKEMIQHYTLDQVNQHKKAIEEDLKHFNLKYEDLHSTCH

For the compound `NC[C@H](O)c1ccc(O)cc1` [octopamine], on Bla g 4 [1], binding was put at a Kd of 0.185 µM.

Regarding `NCCc1ccc(O)cc1` [tyramine], the dissociation constant Kd (commonly the equilibrium constant for the complex coming apart) at Bla g 4 [2] is 0.045 µM.
